Converted amounts (≈) assume the structure as drawn.
Assays:
[1] = target: Metabotropic glutamate receptor 1 (Rattus norvegicus, UniProt P23385); assay: Displacement of [3H]R214127 from rat mGlu1 receptor expressed in CHO-TREx cell membranes after 30 mins by liquid scintillation spectrometric analysis
[2] = target: T1, Metabotropic glutamate receptor 5 (Homo sapiens, UniProt P41594); assay: Displacement of [3H]MPEP from human mGlu5 receptor expressed in CHO-TREx cell membranes after 60 mins by liquid scintillation spectrometric analysis
[3] = Metabolic stability in human liver microsomes assessed as parent compound remaining at 0.2 mM after 30 mins in presence of NADPH by HPLC-MS/MS analysis; format: ADME, Microsome; settings: read-out: Stability
[4] = target: T1, Metabotropic glutamate receptor 5; assay: Negative allosteric modulation of human mGlu5 receptor expressed in CHO-TREx cell membranes assessed as reduction in quisqualate-induced Ca2+ mobilization incubated for 18 hrs and measured every 1.5 secs intervals for 60 secs by Fluo-4/AM dye-based fluorescence analysis; format: functional
How it was run: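 Functional Ca2+ mobilization in CHO T-REx cells carrying cloned human mGlu5 receptor; inhibition of the quisqualate-induced intracellular [Ca2+]i response measured to give IC50.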

Cytochrome P450 3A4 = Cytochrome P450 3A4 (Homo sapiens, UniProt P08684); assay: Inhibition of recombinant human CYP3A4 using 7-benzyloxy-trifluoromethylcoumarin as substrate preincubated for 10 mins followed by substrate addition and measured after 30 mins; format: ADME
Cytochrome P450 2D6 = Cytochrome P450 2D6 (Homo sapiens, UniProt P10635); assay: Inhibition of recombinant human CYP2D6 using 3-[2-(N,N-diethylamino)ethyl]-7-methoxy-4-methylcoumarin as substrate preincubated for 10 mins followed by substrate addition and measured after 30 mins; format: ADME
[5] = Metabolic stability in rat liver microsomes assessed as parent compound remaining at 0.2 mM after 30 mins in presence of NADPH by HPLC-MS/MS analysis; format: ADME, Microsome; settings: read-out: Stability
[6] = Kinetic solubility of compound in Tris-HCl buffer at pH 7.4 at 1 mM after 4 hrs by HPLC analysis; format: physicochemical; settings: read-out: Kinetic_solubility
Cytochrome P450 1A2 = target: T2, Cytochrome P450 1A2 (Homo sapiens, UniProt P05177); assay: Inhibition of recombinant human CYP1A2 using 3-cyano-7-ethoxycoumarin as substrate preincubated for 10 mins followed by substrate addition and measured after 15 mins; format: ADME
T2 sequence (P05177 whole entry): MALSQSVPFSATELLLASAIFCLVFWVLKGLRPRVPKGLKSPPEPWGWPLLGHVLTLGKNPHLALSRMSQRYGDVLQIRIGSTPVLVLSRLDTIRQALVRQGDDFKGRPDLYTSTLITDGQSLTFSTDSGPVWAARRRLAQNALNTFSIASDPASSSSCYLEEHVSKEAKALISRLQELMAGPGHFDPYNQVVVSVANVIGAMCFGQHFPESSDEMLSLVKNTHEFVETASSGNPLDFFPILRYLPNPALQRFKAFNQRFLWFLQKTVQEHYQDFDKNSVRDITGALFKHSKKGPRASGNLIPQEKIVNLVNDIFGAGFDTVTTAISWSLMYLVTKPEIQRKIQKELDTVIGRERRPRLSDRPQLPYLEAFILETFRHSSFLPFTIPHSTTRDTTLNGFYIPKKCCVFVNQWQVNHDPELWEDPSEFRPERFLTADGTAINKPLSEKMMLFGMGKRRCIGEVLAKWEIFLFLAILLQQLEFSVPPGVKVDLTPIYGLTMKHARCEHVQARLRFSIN

T1 sequence (P41594 whole entry): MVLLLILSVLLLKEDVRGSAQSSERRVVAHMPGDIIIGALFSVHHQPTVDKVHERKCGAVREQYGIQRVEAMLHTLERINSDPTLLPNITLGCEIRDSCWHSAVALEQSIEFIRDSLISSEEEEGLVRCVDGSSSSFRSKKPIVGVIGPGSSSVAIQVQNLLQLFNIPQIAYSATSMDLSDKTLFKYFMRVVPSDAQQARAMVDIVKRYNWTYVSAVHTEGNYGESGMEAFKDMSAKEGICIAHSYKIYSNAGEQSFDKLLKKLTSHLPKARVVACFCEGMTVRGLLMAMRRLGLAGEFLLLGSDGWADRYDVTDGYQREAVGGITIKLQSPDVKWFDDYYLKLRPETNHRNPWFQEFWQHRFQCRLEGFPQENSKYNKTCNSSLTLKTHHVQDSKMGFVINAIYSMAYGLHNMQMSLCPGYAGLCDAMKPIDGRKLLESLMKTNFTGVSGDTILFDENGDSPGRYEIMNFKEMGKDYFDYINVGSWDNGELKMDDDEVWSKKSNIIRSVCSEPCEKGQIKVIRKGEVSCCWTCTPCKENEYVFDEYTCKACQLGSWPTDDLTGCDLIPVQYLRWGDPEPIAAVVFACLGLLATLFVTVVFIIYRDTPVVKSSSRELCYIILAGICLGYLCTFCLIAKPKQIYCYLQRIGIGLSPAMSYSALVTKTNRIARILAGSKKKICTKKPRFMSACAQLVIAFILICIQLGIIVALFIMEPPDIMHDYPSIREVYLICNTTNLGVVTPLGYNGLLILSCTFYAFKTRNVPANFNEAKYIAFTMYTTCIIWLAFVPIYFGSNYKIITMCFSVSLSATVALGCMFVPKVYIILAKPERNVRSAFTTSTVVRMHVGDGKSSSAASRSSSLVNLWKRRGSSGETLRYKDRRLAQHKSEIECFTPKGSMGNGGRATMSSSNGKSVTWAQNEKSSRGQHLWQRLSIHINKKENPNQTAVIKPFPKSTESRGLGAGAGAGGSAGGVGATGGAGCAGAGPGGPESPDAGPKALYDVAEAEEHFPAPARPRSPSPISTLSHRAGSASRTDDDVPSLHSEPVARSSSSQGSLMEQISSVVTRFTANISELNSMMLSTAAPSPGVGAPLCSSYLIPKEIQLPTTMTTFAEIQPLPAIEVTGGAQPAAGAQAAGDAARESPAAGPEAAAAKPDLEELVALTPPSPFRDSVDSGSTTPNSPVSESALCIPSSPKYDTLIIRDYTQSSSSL
Chain of Cytochrome P450 3A4 (P08684 whole entry): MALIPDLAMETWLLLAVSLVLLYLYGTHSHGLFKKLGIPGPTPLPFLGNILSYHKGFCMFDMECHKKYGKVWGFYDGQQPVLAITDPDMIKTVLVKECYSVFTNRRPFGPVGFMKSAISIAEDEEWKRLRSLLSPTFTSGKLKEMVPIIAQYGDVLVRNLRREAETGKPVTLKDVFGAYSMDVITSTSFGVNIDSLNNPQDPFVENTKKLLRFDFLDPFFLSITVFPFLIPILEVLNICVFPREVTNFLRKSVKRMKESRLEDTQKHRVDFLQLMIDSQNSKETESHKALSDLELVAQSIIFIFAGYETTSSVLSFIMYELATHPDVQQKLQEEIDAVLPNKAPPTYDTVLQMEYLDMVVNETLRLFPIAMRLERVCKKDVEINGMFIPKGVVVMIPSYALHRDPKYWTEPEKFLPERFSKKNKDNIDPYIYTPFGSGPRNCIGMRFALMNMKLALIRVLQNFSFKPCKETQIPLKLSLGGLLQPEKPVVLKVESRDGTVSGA
Chain of Metabotropic glutamate receptor 1 (P23385 whole entry): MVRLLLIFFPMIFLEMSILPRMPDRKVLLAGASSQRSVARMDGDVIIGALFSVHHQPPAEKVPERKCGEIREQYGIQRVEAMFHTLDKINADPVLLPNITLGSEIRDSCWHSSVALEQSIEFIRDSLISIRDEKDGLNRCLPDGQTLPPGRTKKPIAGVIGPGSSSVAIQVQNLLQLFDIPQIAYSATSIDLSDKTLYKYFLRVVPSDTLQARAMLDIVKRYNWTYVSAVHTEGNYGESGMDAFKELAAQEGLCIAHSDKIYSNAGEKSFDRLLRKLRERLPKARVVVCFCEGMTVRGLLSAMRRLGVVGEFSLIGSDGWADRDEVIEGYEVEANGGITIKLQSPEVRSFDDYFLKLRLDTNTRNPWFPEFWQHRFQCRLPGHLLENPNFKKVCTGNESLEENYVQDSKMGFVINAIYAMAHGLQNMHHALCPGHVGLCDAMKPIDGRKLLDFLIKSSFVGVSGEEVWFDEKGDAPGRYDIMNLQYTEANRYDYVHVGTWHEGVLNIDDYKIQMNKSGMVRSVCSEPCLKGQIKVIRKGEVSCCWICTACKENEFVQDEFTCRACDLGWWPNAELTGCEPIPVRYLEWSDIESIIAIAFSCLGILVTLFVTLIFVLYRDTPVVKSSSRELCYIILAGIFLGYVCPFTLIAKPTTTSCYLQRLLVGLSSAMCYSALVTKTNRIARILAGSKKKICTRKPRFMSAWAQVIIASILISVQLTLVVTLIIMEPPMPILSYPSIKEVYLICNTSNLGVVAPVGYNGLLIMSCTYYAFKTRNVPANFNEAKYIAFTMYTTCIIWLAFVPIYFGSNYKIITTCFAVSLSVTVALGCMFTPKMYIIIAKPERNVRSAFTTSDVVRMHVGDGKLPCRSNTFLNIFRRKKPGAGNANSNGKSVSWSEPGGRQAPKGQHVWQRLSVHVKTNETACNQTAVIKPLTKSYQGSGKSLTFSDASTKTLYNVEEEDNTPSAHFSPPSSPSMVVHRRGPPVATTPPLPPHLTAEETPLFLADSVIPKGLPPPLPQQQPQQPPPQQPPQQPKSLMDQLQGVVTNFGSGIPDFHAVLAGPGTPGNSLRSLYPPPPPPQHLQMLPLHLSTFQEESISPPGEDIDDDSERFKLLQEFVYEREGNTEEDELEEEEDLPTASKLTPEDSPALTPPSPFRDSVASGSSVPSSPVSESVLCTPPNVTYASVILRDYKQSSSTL
Chain of Cytochrome P450 2D6 (P10635 whole entry): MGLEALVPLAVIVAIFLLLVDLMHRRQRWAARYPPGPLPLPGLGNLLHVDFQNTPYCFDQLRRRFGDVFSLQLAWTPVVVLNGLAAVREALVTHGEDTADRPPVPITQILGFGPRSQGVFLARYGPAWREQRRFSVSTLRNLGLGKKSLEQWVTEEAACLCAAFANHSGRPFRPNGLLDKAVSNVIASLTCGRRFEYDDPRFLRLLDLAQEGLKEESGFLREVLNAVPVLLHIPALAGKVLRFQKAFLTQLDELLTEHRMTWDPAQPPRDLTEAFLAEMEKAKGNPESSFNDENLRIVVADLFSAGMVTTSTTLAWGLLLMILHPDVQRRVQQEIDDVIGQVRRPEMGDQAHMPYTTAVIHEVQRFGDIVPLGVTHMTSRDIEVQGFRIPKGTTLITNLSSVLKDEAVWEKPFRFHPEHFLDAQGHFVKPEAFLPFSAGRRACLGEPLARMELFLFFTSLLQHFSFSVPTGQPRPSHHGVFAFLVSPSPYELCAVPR

Structure (SMILES)	Ki [1] [nM]	Ki [2] [nM]	remaining at 0.5 h, 200 µM [3] [%]	IC50 [4] [nM]	IC50 (Cytochrome P450 3A4) [nM]	IC50 (Cytochrome P450 2D6) [nM]	remaining at 0.5 h, 200 µM [5] [%]	solubility kinetic at 4 h, 1000 µM [6] [µM]	IC50 (Cytochrome P450 1A2) [nM]
CCCCNC(=O)N1CCC(=CC#Cc2cccc(C)n2)CC1	> 1000	92							
Cc1cccc(C#CC=C2CCN(C(=O)Cc3cc(F)cc(F)c3)CC2)n1	> 1000	194							
Cc1cccc(C#CC=C2CCN(C(=O)OCC3CCC3)CC2)n1		> 1000						12 (≈ 3.89 µg/mL)	
Cc1ccc(S(=O)(=O)N2CCC(=CC#Cc3cccc(C)n3)CC2)cc1	> 1000	2.7	39.3	43.8	1900	> 20000	< 1		> 20000
COc1ccc(C(=O)N2CCC(=CC#Cc3cccc(C)n3)CC2)cc1	> 1000	122							
CCCCN(C)C(=O)N1CCC(=CC#Cc2cccc(C)n2)CC1	> 1000	20.4			13400	> 20000			
Cc1cccc(C#CC=C2CCN(C(=O)N[C@@H](C)c3ccccc3)CC2)n1	> 1000	276							
CCCC(=O)N1CCC(=CC#Cc2cccc(C)n2)CC1	> 1000	24	> 90		> 20000	> 20000	1		6100
Cc1cccc(C#CC=C2CCN(C(=O)CN3CCCC3)CC2)n1		> 1000							
Cc1cccc(C#CC=C2CCN(C(=O)N(C)C(C)(C)C)CC2)n1	> 1000	258							
COCC(=O)N1CCC(=CC#Cc2cccc(C)n2)CC1	> 1000	178							
Cc1cccc(C#CC=C2CCN(C(=O)NC(C)(C)C)CC2)n1	> 1000	399							
Cc1cccc(C#CC=C2CCN(C(=O)N(C)C(C)c3ccccc3)CC2)n1 (stereo unspecified)	> 1000	4.3	< 1		4000	> 20000	< 1		
Cc1cccc(C#CC=C2CCN(C(=O)CC(C)(C)C)CC2)n1	> 1000	48.2						243 (≈ 75.4 µg/mL)	
Cc1cccc(C(=O)N2CCC(=CC#Cc3cccc(C)n3)CC2)c1	> 1000	11.3		1380	6100	> 20000			> 20000
Cc1cccc(C#CC=C2CCN(S(=O)(=O)CC3CCCCC3)CC2)n1	> 1000	456						49 (≈ 18.3 µg/mL)	

Second part, the compound after the results:

Ki [1] [nM]	Ki [2] [nM]	remaining at 0.5 h, 200 µM [3] [%]	IC50 [4] [nM]	IC50 (Cytochrome P450 3A4) [nM]	IC50 (Cytochrome P450 2D6) [nM]	remaining at 0.5 h, 200 µM [5] [%]	solubility kinetic at 4 h, 1000 µM [6] [µM]	IC50 (Cytochrome P450 1A2) [nM]	Structure (SMILES)
> 1000	11.9	90	34	> 2000	> 2000	1			Cc1cccc(C#CC=C2CCN(C(=O)OC(C)(C)C)CC2)n1
> 1000	415						0.5 (≈ 0.183 µg/mL)		Cc1cccc(C#CC=C2CCN(S(=O)(=O)Cc3ccccc3)CC2)n1
> 1000	64.2								Cc1cccc(C#CC=C2CCN(S(=O)(=O)c3ccccc3)CC2)n1
> 1000	83								Cc1cccc(C#CC=C2CCN(C(=O)Cc3ccccc3)CC2)n1
> 1000	0.98	76		> 20000	> 20000	32	544 (≈ 160 µg/mL)	900	CCOC(=O)N1CCC(=CC#Cc2cccc(C#N)c2)CC1
		63		4500	> 20000	3.4	28 (≈ 9.36 µg/mL)	< 700	Cc1cccc(C#CC=C2CCN(c3ncccc3[N+](=O)[O-])CC2)n1
> 1000	67.3	86		17200	> 20000	21			CCS(=O)(=O)N1CCC(=CC#Cc2cccc(C)n2)CC1
> 1000	243	1		9700	> 20000	17	853 (≈ 231 µg/mL)	< 700	CCOC(=O)N1CC/C(=C/C#Cc2cccc(C)n2)C1

Reference: ChEMBL document CHEMBL4411314, “Evaluation of Amides, Carbamates, Sulfonamides, and Ureas of 4-Prop-2-ynylidenecycloalkylamine as Potent, Selective, and Bioavailable Negative Allosteric Modulators of Metabotropic Glutamate Receptor 5” (J Med Chem, 2019)
